Data: ChEMBL document CHEMBL2016503, “Design and synthesis of 4-O-methylhonokiol analogs as inhibitors of cyclooxygenase-2 (COX-2) and PGF₁ production” (Bioorg Med Chem, 2012)

Tests used:
[1] = system: RAW264.7; experiment: Inhibition of LPS-induced NO production in mouse RAW264.7 cells after 24 hrs by Griess assay; format: functional, cell-based; details: RAW264.7, 24 h
Summary of the method: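 RAW264.7 macrophages were grown in DMEM with heat-inactivated 10% FBS, penicillin and streptomycin at 37 °C under 5% CO₂. Cells were stimulated with LPS for 24 h with or without compound. Culture medium was mixed with an equal volume of 0.05% sulfanilamide and 0.05% N-(1-naphthyl)ethylenediamine, and absorbance was read at 540 nm. Nitrite was quantified against a sodium nitrite standard curve.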

[2] = system: RAW264.7; experiment: Cytotoxicity against mouse RAW264.7 cells assessed as cell viability by propidium iodide staining based FACS-flow cytometry
Summary of the method: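 RAW264.7 macrophages were grown in DMEM with heat-inactivated 10% FBS, penicillin and streptomycin at 37 °C under 5% CO₂. Viability was assessed by propidium iodide nuclear staining at 1 µg/ml, followed by flow cytometry. PI-stained cells were counted as dead.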

[3] = target: T1, Prostaglandin G/H synthase 2 (Homo sapiens) (UniProt P35354); details: at 100 nM;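 note: recombinant enzyme with arachidonic acid substrate, compound preincubated 10 min before substrate, product read by EIA after 2 min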
T1 sequence (whole entry): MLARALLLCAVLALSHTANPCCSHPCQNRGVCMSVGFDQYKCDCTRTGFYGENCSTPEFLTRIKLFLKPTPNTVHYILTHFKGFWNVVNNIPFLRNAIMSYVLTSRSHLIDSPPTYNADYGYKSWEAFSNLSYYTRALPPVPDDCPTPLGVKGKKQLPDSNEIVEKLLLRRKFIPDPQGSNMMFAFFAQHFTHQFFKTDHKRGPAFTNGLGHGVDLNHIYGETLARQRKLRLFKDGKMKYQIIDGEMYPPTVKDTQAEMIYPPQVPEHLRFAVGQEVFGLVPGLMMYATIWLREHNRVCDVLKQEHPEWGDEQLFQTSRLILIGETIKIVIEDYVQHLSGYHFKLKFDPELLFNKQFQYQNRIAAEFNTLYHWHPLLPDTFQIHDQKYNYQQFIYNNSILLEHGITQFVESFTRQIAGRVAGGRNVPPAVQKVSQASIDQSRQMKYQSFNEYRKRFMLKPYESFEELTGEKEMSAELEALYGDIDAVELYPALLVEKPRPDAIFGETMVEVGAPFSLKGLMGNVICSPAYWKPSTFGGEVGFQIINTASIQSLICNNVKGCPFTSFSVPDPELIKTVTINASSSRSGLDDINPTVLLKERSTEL

IC50 [1] [µM]	inhibition [3] [%]	Structure (SMILES)	IC50 [2] [µM]
61	39	C=CCc1ccc(O)c(-c2cc(CCC)on2)c1	81
18	57	C=CCc1ccc(O)c(-c2ccc(OC)c(CC=C)c2)c1 [METHYLHONOKIOL]	27
40	–	C=CCc1cc(Cl)c(O)c(-c2ccc(OC)c(CC=C)c2)c1	81
> 100	44	C=CCc1ccc(OCC=C(C)C)c(-c2ccc(OC)c(CC=C)c2)c1	> 100
13	41	COc1ccc(-c2cc(CC=C(C)C)ccc2O)cc1CC=C(C)C	15
24	39	C=CCc1ccc(OC(C)=O)c(-c2ccc(OC)c(CC=C)c2)c1	29
78	23	C=CCc1ccc(OC(C)C)c(-c2ccc(OC)c(CC=C)c2)c1	> 100
> 100	65	C=CCc1ccc(OC(=O)NCc2ccccc2)c(-c2ccc(OC)c(CC=C)c2)c1	> 100
41	–	C=CCc1ccc(O)c(-c2ccc(OC)c(CCCO)c2)c1	53
33	33	CCCc1ccc(O)c(-c2cn(CC3CCC3)nn2)c1	> 50
63	35	CCCc1cc(-c2cc(Br)ccc2O)no1	63
> 50	22	C=CCn1cc(-c2cc(CCC)ccc2O)nn1	> 50
40	46	C=CCc1ccc(OC)c(-c2ccc(OC)c(CC=C)c2)c1	> 100
24	58	COc1ccc(-c2cc(CC3CO3)ccc2O)cc1CC1CO1 (configuration not stated)	64
12.1	–	Cc1ccc(-c2cc(C(F)(F)F)nn2-c2ccc(S(N)(=O)=O)cc2)cc1 [CELECOXIB]	11.1
28	52	C=CCc1cc(Br)c(O)c(-c2ccc(OC)c(CC=C)c2)c1	33
> 100	48	C=CCNC(=O)Oc1ccc(CC=C)cc1-c1ccc(OC)c(CC=C)c1	> 100
36	38	C=CCc1ccc(O)c(-c2cc(CO)on2)c1	> 50

Structure (SMILES)	IC50 [1] [µM]	inhibition [3] [%]	IC50 [2] [µM]
C=CCc1ccc(OC(=O)N(C)Cc2ccccc2)c(-c2ccc(OC)c(CC=C)c2)c1	33	63	44
CCCc1ccc(O)c(-c2ccc(OC)c(CCC)c2)c1	11	46	13
